# The list is not random: actives were taken first. Their share in the collection is about 1.2%.
# TRPML3 ag: human mucolipin-3 channel agonism | actives 0.29% (n = 220,000) | Q8TDD5 | activation, % at 3 µM | HEK293 TRPML3-YFP, Fluo-8 calcium fluorescence; 100% = the carbachol control signal;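 active = activation above its plate's cutoff, the mean activation of the plate's test wells plus 3 SD, cut at about 12% in these data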;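 also: 0% = DMSO only wells and 100% = carbachol wells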
# Target sequence (Q8TDD5 whole entry, looked up): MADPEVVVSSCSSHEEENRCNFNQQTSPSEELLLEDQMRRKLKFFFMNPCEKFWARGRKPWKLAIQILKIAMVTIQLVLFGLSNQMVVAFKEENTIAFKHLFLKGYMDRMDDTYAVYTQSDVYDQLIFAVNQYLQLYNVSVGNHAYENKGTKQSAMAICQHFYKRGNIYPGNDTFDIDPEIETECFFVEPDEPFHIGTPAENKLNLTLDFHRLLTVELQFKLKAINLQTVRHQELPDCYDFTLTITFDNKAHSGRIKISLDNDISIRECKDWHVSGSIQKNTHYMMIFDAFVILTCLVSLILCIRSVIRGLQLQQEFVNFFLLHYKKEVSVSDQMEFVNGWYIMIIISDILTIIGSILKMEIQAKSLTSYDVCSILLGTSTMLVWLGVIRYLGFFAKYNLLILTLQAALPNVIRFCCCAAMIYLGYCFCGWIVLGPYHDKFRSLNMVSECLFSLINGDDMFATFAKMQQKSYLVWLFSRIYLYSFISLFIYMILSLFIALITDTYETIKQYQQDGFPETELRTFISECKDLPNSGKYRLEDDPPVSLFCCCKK
#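 Test system – HEK293 line with stable expression of human TRPML3-YFP channel · Control set – carbachol 87 µM final as high control (100%), DMSO as low control (0%) · Signal – Fluo-8 calcium dye fluorescence, ex 470-495, em 515-575 nm · Incubation – 1-h 37 °C dye load, 5-s basal, 120-s post-compound reads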
# M1 ag parental: M1 agonist counterscreen hit in parental CHO-K1 cells. AID 602248. activation, % at 3 µM. actives 0.48% (n = 360,000). Fluo-8 calcium fluorescence; scaled to maximal ATP response, vehicle zero; in the data active = activation above about 15%;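 also: untransfected CHO-K1 host cells lacking M1 receptor as counterscreen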
# CHO-K1 Ca PAM: counter-screen for M1 PAMs: effect in parental CHO-K1 cells; ATP EC20, Fluo-8 calcium fluorescence; 0% at ATP EC20, 100% at ATP max; activation, % at 3 µM; actives 0.02% (n = 360,000); AID 602247;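 active = activation above the run cutoff, the mean activation of all test compounds plus 3 SD, cut at about 40% in these data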;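 also: peak over basal fluorescence ratio in a 140 s read after ATP addition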
# CHO-K1 Ca antag: M1 antagonist counterscreen hit in parental CHO-K1 cells; ATP-induced calcium, Fluo-8 fluorescence; inhibition, % at 3 µM; actives 0.6% (n = 360,000); AID 602250;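 active = inhibition above a per-plate cutoff, the plate's mean sample inhibition plus 3 SD, cut at about 24% in these data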;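 also: 0% = DMSO plus EC80 ATP and 100% = DMSO alone without ATP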
# zfTRPN1 agonist: activates the zebrafish TRPN1 channel; HEK293 zebrafish TRPN1-YFP, Fluo-8 calcium fluorescence; 100% = response to 87 µM carbachol; activation, % at 3 µM; actives 0.18% (n = 220,000);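 active = activation above its plate's cutoff, the mean activation of test wells on that plate plus 3 SD, cut at about 19% in these data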;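 also: 0% = DMSO alone and 100% = 87 µM carbachol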
#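 Control set: carbachol 87 µM as high control, DMSO as low control; system: HEK293 stable line with zebrafish TRPN1-YFP; read-out: % activation versus carbachol response; detection: intracellular calcium fluorescence with Fluo-8; doses: single test compound dose, 3 µM nominal, 0.3% DMSO; schedule: dye 1 h 37 °C plus 30 min RT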
# TRPN1 counter: zebrafish TRPN1 agonism as TRPML3 agonist counter-screen; shares compounds with TRPML3 ag; HEK293 zebrafish TRPN1-YFP, Fluo-8 calcium fluorescence; scaled: carbachol wells 100%, DMSO wells 0%; activation, % at 3 µM; actives 10% (n = 310); AID 1525;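 active = mean activation over replicates above a set limit taken from the earlier TRPN1 channel primary screen, cut at about 19% in these data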;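 also: 100% = carbachol and 0% = 0.3% DMSO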
# TRPML3 ag conf: human TRPML3 agonism, confirmation; AID 1526; activation, % at 3 µM; actives 80% (n = 310); shares compounds with TRPML3 ag; HEK293 TRPML3-YFP, Fluo-8 calcium fluorescence; 100% set by carbachol, 0% by DMSO;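 active = activation above a set limit derived from the earlier primary screen, cut at about 12% in these data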
# An asterisk follows results filed as active; . = no result shown.
SMILES,TRPML3 ag,M1 ag parental,CHO-K1 Ca PAM,CHO-K1 Ca antag,zfTRPN1 agonist,others
N#CC(C#N)=NNc1ccc(-n2ccc(C(F)(F)F)n2)cc1,23.3*,15.0,-3.2,21.7,27.4*,
NC(=O)c1ccsc1NC(=O)COC(=O)Cc1ccccc1,.,10.9,-7.2,24.6*,.,
O=c1c2ccccc2nc(/C=C/c2ccc3c(c2)OCO3)n1-c1cccc(O)c1,0.6,-0.1,-13.6,25.8*,0.0,
CN1CC(C(=O)c2ccc(Cl)cc2)C(c2ccccc2)C1 (centres undefined),.,5.4,20.4,-12.6,.,
CCOC(=O)c1c(N)n(Cc2ccco2)c2nc3ccccc3nc12,15.4*,1.5,10.7,-2.6,4.3,TRPN1 counter=3.8;TRPML3 ag conf=2.5
Fc1ccc(CNCCc2ccccc2F)cc1,0.7,0.3,22.8,-6.6,0.5,
COc1ccccc1CC(=O)N1CCN(CCc2ccccc2)CC1,.,0.6,-23.7,24.9*,.,
Fc1cccc(-c2ccc3c(c2)CNCc2cnnn2-3)c1,.,1.6,7.8,1.1,.,
CN1CC(C(=O)c2cccs2)C(c2ccc(Cl)cc2)C1 (centres undefined),.,20.6*,13.4,7.0,.,
COc1cc2c(cc1OC)C1C(=O)c3ccc4c(c3OC1CO2)CC(C(C)C)O4 (centres undefined),.,7.5,-11.7,14.2,.,
CCCc1cc(=O)oc2cc(OCC(=O)N3CCN(Cc4ccc5c(c4)OCO5)CC3)ccc12,.,3.7,17.1,-13.0,.,
Cc1cccc(C)c1-n1nnnc1C(c1cccs1)N1CCC2(CC1)C(=O)NCN2c1ccccc1 (centres undefined),.,0.3,9.5,-8.2,.,
O=[N+]([O-])/C=C1/NCCN1Cc1ccc(Cl)nc1,1.0,-0.4,-13.8,26.1*,1.2,
CCC(C)N1CCN(C(=O)Cc2ccccc2)CC1 (centres undefined),-0.1,-0.4,-7.6,25.5*,-0.1,
Fc1ccc(CCNCc2ccc(Br)cc2)cc1,0.2,4.0,40.8*,-15.4,0.7,
S=C(NCCc1ccccc1)N1Cc2cc(Br)ccc2-n2nncc2C1,.,0.0,-7.6,26.9*,.,
Cc1cc(C)n(-c2ccc(NN=C(C#N)C#N)cc2)n1,17.6*,21.4*,-0.6,13.7,31.9*,
COC(=O)c1ccc(N2CCN(C)CC2)c([N+](=O)[O-])c1,0.2,19.2*,9.8,4.6,0.5,
COc1cc2c(cc1OC)[C@@H]1C(=O)c3ccc4c(c3O[C@@H]1CO2)C[C@H](C(C)C)O4,3.0,10.1,-5.6,29.0*,5.3,
O=C(COC(=O)Cc1ccccc1)NC12CC3CC(CC(C3)C1)C2,-0.6,-0.1,-0.9,-2.6,-0.9,
CCCc1cc(=O)oc2cc(OCC(=O)N3CCC(C(=O)O)(c4ccccc4)CC3)ccc12,.,-0.4,-2.4,24.6*,.,
CCOC(=O)[C@]12Cc3cc(C)ccc3[C@H]1N(Cc1ccccc1)C(=O)c1cc(F)c(F)cc12,.,2.1,14.8,-14.3,.,
COc1cccc(C2(O)CCN(Cc3ccncc3)CC2)c1,0.9,-0.4,-8.2,24.2*,1.2,
C[C@H]1OC[C@@H](C[N+](C)(C)C)O1,98.9*,1.8,11.1,-1.0,71.4*,
CCOC(=O)[C@]12Cc3cc(C)ccc3[C@H]1N(C1CCCCC1)C(=O)c1cc(OC)ccc12,.,3.4,7.9,24.5*,.,
SMILES,TRPML3 ag,M1 ag parental,CHO-K1 Ca PAM,CHO-K1 Ca antag,zfTRPN1 agonist,others
Cc1[nH]c2ccc(OC(F)(F)F)cc2c1CCNCc1cccc([N+](=O)[O-])c1,.,35.2*,-24.2,20.9,.,
COc1cccc(-n2c(/C=C/c3ccc(O)c(O)c3)nc3ccccc3c2=O)c1,0.2,1.7,-17.5,25.2*,3.6,
O=C(Nc1ccc(C(=O)O)cc1)Oc1ccc(N(CCCl)CCCl)cc1,.,0.4,6.8,2.8,.,
COc1cc(C)c(CNCCc2c[nH]c3ccccc23)cc1C,.,16.0*,-3.1,-0.5,.,
O=C1NCN(c2ccccc2)C12CCN(C(c1cc3ccccc3o1)c1nnnn1C1CCCCC1)CC2 (centres undefined),.,0.5,13.6,-9.6,.,
O=C1C2CC(CN3CCCCC23)C2CCCCN12 (centres undefined),.,0.5,7.7,4.1,.,
CCOc1cccc(CNCCc2c(C)[nH]c3ccc(OC(F)(F)F)cc23)c1O,.,37.2*,-24.7,53.0*,.,
CC(=O)c1cn(Cc2ccccc2C#N)c2ccccc12,4.1,16.9*,-9.5,27.7*,6.6,
CCOC(=O)[C@]12Cc3cc(C)ccc3[C@H]1N(C(C)C)C(=O)c1ccccc12,.,1.3,14.5,-16.1,.,
O=C1c2ccccc2-n2nnc(-c3ccccc3)c2C2c3cc(Br)ccc3CCN12 (centres undefined),.,0.4,-4.8,15.8,.,
NC(Cc1ccc(F)cc1)c1csc(Nc2ccccn2)n1 (centres undefined),.,1.8,7.8,7.1,.,
CCN(CC)c1ccc(/C=C/[N+](=O)[O-])cc1,36.2*,59.6*,-2.5,31.0*,46.7*,
Cc1ccc(OCC(=O)N2CCN(Cc3ccc4c(c3)OCO4)CC2)cc1,1.0,0.0,-18.0,29.6*,2.5,
O=c1[nH]c2ccccc2n1C1CCN(Cc2ccc(-c3nc4ccc(F)cc4nc3-c3ccccc3)cc2)CC1,.,0.7,12.0,-0.8,.,
CC1OC(C[N+](C)(C)C)CC1O (centres undefined),.,6.5,10.5,3.5,.,
Cc1ccccc1-c1ccc2c(c1)CNCc1cnnn1-2,.,1.9,13.1,5.1,.,
Cc1[nH]c2ccc(OC(F)(F)F)cc2c1CCNCc1ccc(Cl)cc1,.,2.5,17.7,13.0,.,
CCCCCN1C(=O)c2ccccc2[C@@]2(C(=O)OCC)Cc3cc(OC)ccc3[C@@H]12,.,0.7,14.2,-2.2,.,
COc1cc(/C=C/[N+](=O)[O-])ccc1O,2.3,-0.2,-11.3,-0.1,0.3,
S=C(NCCc1ccccc1)N1Cc2ccc(Br)cc2-n2nncc2C1,.,1.1,-2.3,5.0,.,
Cc1ccc(CC(=O)N2CCN(Cc3ccccc3)CC2)cc1,0.8,1.2,16.7,-12.6,-1.2,
CCOP(=O)(OCC)C(NC(=O)c1ccccc1)C(Cl)(Cl)Cl (centres undefined),0.2,0.2,-13.6,24.1*,-0.9,
COC(=O)C1=C(c2ccc(C(C)=O)cc2)C[C@@H]2CC[C@H]1N2C(=O)NCc1ccc(C(F)(F)F)cc1,.,23.7*,9.1,-5.5,.,
COc1ccc(CNCCc2c[nH]c3ccccc23)c(OC)c1C,.,2.0,7.8,-4.2,.,
O=[N+]([O-])/C(Cl)=C1\NCCN1Cc1ccc(Cl)nc1,0.9,2.0,26.6,-5.8,2.1,
